ChEMBL document CHEMBL5712914, “Selective Janus Kinase 1 Inhibition Is a Promising Therapeutic Approach for Lupus Erythematosus Skin Lesions” (Front Immunol, 2020)
Active and inactive are the calls of the source.

Columns and labels:
[1] = target: T1, Tyrosine-protein kinase JAK3 (Homo sapiens, UniProt P52333); assay: Inhibition of JAK3 in endogenous nucleic acid-stimulated human HaCaT cells assessed as reduction in CXCL10 expression at 100 nM measured after 24 hrs by ELISA
T1 sequence (P52333 whole entry): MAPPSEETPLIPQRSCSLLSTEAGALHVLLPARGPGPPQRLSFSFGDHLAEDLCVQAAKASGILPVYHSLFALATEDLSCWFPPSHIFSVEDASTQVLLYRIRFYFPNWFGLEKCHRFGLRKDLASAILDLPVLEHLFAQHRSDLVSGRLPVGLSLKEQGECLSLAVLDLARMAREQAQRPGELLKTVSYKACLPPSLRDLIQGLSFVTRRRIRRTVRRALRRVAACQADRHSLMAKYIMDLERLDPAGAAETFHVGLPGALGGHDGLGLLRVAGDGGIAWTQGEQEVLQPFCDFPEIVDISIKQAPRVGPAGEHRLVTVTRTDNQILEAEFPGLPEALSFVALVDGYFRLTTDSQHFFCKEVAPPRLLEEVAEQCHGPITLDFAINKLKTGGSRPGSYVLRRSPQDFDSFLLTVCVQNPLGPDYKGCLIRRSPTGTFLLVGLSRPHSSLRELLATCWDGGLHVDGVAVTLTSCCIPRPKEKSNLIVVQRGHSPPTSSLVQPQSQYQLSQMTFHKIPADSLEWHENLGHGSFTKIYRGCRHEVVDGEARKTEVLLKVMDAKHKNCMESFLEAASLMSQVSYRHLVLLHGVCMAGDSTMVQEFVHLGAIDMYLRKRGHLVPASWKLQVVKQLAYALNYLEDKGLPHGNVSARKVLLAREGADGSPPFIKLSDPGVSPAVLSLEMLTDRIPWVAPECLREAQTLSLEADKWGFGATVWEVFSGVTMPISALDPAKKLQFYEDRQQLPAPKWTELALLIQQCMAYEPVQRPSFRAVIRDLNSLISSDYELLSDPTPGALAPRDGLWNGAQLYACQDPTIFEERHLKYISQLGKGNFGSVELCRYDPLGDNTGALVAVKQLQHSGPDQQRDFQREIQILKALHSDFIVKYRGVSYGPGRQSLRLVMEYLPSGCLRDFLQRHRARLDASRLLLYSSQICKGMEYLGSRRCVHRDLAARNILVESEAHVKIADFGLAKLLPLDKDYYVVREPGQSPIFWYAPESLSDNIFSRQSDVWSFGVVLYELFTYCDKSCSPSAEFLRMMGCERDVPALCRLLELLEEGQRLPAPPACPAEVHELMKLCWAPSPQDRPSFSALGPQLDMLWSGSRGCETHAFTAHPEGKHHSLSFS

Mus musculus [2] = assay: Improvement in CLE-like skin lesions in 450 mJ/cm2 UV-irradiated lupus-prone TREX1-/- mouse model assessed as reduction in CXCL10 gene expression in lesional skin at 1 % administered topically for 7 days relative to control; type: functional, organism-based; conditions: time 7.0 day
In short: (§1)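 Lesional skin from TREX1–/– mice given the topical JAK1 inhibitor or placebo underwent gene expression analysis for IFN-associated genes. Differential expression was defined as a change greater than twofold with p < 0.05 by Welch's t-test against placebo.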

Mus musculus [3] = assay: Improvement in CLE-like skin lesions in 450 mJ/cm2 UV-irradiated lupus-prone TREX1-/- mouse model assessed as reduction in lession size at 1 % administered topically for 7 days measured on day 4 and 7 post-dose; type: functional, organism-based; conditions: time 7.0 day
In short: (§2)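 Topical treatment or placebo was given for 7 days, with n = 4 mice per group. Lesions were photographed daily and mice weighed every 2 days. Erythema, induration, scaling and lesion size were scored with the mouse-adapted revised CLASI (Mouse RCLASI) and reported as mean ± SEM.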

[4] = target: Tyrosine-protein kinase JAK1 (Homo sapiens) (UniProt P23458); assay: Inhibition of JAK1 in endogenous nucleic acid-stimulated NHEK cells assessed as decrease in BlyS gene expression at 1 uM relative to control; type: cell-based
In short: (§3)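 NHEK primary keratinocytes were stimulated with endogenous nucleic acids (eNA) and then treated with inhibitor at 1 μM final, 4 samples per condition. Gene expression was compared with untreated eNA-stimulated cells. Downregulation was defined as greater than twofold with p < 0.05 by Welch's t-test.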
Target sequence in this assay (P23458 whole entry): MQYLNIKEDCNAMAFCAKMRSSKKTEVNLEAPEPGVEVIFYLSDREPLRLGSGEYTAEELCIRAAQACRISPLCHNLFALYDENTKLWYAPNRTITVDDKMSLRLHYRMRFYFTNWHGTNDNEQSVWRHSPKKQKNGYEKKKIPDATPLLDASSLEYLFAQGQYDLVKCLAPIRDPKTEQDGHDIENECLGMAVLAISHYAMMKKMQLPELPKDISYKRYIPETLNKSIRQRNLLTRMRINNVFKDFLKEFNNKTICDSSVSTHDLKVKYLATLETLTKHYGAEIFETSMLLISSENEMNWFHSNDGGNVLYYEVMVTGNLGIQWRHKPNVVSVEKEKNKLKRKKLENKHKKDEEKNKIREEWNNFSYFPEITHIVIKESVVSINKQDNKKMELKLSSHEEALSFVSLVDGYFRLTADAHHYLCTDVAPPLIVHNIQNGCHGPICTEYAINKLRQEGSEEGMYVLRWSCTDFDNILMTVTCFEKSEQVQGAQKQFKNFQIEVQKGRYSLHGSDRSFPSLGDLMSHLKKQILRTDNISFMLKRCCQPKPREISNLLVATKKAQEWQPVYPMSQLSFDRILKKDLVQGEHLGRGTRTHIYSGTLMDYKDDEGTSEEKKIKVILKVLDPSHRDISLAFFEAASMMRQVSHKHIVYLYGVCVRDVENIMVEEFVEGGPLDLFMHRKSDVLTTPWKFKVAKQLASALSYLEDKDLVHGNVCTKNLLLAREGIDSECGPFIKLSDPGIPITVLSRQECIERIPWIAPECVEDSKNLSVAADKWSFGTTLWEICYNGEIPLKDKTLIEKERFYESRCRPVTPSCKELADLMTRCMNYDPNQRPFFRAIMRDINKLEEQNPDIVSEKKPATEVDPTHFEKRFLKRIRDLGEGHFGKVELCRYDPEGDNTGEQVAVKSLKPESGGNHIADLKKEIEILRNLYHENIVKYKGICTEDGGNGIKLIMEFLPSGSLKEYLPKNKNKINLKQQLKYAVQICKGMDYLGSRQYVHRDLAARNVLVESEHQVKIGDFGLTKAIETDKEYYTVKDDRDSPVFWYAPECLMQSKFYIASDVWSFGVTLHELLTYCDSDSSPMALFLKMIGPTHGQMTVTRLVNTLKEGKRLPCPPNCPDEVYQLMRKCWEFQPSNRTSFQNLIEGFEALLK

Mus musculus [5] = assay: Improvement in CLE-like skin lesions in 450 mJ/cm2 UV-irradiated lupus-prone TREX1-/- mouse model assessed as improvement in infiltrating dermal immune cells at 1 % administered topically for 7 days by H and E staining based histological analysis; type: functional, organism-based; conditions: time 7.0 day
In short: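 Lesional skin from the topically treated or placebo-treated groups was processed for H&E and anti-CD45 immunohistology and viewed at ×400. Dermal infiltrate was graded as a CD45 inflammation score. Values are mean ± SEM and were compared by Mann-Whitney U test.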

[6] = target: Tyrosine-protein kinase JAK1 (Homo sapiens) (UniProt P23458); assay: Inhibition of JAK1 in endogenous nucleic acid-stimulated NHEK cells assessed as decrease in Caspase 10 gene expression at 1 uM relative to control; type: cell-based
In short: as §3
Target sequence in this assay (P23458 whole entry): as above

Mus musculus [7] = assay: Improvement in CLE-like skin lesions in 450 mJ/cm2 UV-irradiated lupus-prone TREX1-/- mouse model assessed as improvement in epidermal thickness at 1 % administered topically for 7 days by H and E staining based histological analysis; type: functional, organism-based; conditions: time 7.0 day
Mus musculus [8] = assay: Improvement in CLE-like skin lesions in 450 mJ/cm2 UV-irradiated lupus-prone TREX1-/- mouse model assessed as reduction in induration at 1 % administered topically for 7 days measured on day 4 and 7 post-dose; type: functional, organism-based; conditions: time 7.0 day
In short: as §2

[9] = target: Tyrosine-protein kinase JAK1 (Homo sapiens) (UniProt P23458); assay: Inhibition of JAK1 in endogenous nucleic acid-stimulated NHEK cells assessed as decrease in CXCL11 gene expression at 1 uM relative to control; type: cell-based
In short: as §3
Target sequence in this assay (P23458 whole entry): as above

Mus musculus [10] = assay: Improvement in CLE-like skin lesions in 450 mJ/cm2 UV-irradiated lupus-prone TREX1-/- mouse model assessed as reduction in CCL7 gene expression in lesional skin at 1 % administered topically for 7 days relative to control; type: functional, organism-based; conditions: time 7.0 day
In short: as §1

Mus musculus [11] = assay: Improvement in CLE-like skin lesions in 450 mJ/cm2 UV-irradiated lupus-prone TREX1-/- mouse model assessed as reduction in IRF7 gene expression in lesional skin at 1 % administered topically for 7 days relative to control; type: functional, organism-based; conditions: time 7.0 day
In short: as §1

Mus musculus [12] = assay: Improvement in CLE-like skin lesions in 450 mJ/cm2 UV-irradiated lupus-prone TREX1-/- mouse model assessed as reduction in IFITM3 gene expression in lesional skin at 1 % administered topically for 7 days relative to control; type: functional, organism-based; conditions: time 7.0 day
In short: as §1

Mus musculus [13] = assay: Improvement in CLE-like skin lesions in 450 mJ/cm2 UV-irradiated lupus-prone TREX1-/- mouse model assessed as reduction in CCL9 gene expression in lesional skin at 1 % administered topically for 7 days relative to control; type: functional, organism-based; conditions: time 7.0 day
In short: as §1

[14] = target: Tyrosine-protein kinase JAK1 (Homo sapiens) (UniProt P23458); assay: Inhibition of JAK1 in endogenous nucleic acid-stimulated human HaCaT cells assessed as reduction in CXCL10 expression at 1 uM measured after 24 hrs by ELISA
Target sequence in this assay (P23458 whole entry, looked up): as the sequence (P23458 whole entry) above

Mus musculus [15] = assay: Improvement in CLE-like skin lesions in 450 mJ/cm2 UV-irradiated lupus-prone TREX1-/- mouse model assessed as reduction in CCL5 gene expression in lesional skin at 1 % administered topically for 7 days relative to control; type: functional, organism-based; conditions: time 7.0 day
In short: as §1

Mus musculus [16] = assay: Improvement in CLE-like skin lesions in 450 mJ/cm2 UV-irradiated lupus-prone TREX1-/- mouse model assessed as reduction in IFIT1 gene expression in lesional skin at 1 % administered topically for 7 days relative to control; type: functional, organism-based; conditions: time 7.0 day
In short: as §1

Mus musculus [17] = assay: Improvement in CLE-like skin lesions in 450 mJ/cm2 UV-irradiated lupus-prone TREX1-/- mouse model assessed as reduction in erythema at 1 % administered topically for 7 days measured on day 4 and 7 post-dose; type: functional, organism-based; conditions: time 7.0 day
In short: as §2

Mus musculus [18] = assay: Improvement in CLE-like skin lesions in 450 mJ/cm2 UV-irradiated lupus-prone TREX1-/- mouse model assessed as reduction in IRF9 gene expression in lesional skin at 1 % administered topically for 7 days relative to control; type: functional, organism-based; conditions: time 7.0 day
In short: as §1

Mus musculus [19] = assay: Improvement in CLE-like skin lesions in 450 mJ/cm2 UV-irradiated lupus-prone TREX1-/- mouse model assessed as reduction in CCL2 gene expression in lesional skin at 1 % administered topically for 7 days relative to control; type: functional, organism-based; conditions: time 7.0 day
In short: as §1

[20] = target: Tyrosine-protein kinase JAK1 (Homo sapiens) (UniProt P23458); assay: Inhibition of JAK1 in endogenous nucleic acid-stimulated NHEK cells assessed as decrease in TRAIL gene expression at 1 uM relative to control; type: cell-based
In short: as §3
Target sequence in this assay (P23458 whole entry): as above

Mus musculus [21] = assay: Improvement in CLE-like skin lesions in 450 mJ/cm2 UV-irradiated lupus-prone TREX1-/- mouse model assessed as reduction in scaling at 1 % administered topically for 7 days measured on day 4 and 7 post-dose; type: functional, organism-based; conditions: time 7.0 day
In short: as §2

Mus musculus [22] = assay: Improvement in CLE-like skin lesions in 450 mJ/cm2 UV-irradiated lupus-prone TREX1-/- mouse model assessed as reduction in CXCL9 gene expression in lesional skin at 1 % administered topically for 7 days relative to control; type: functional, organism-based; conditions: time 7.0 day
In short: as §1

[23] = target: Tyrosine-protein kinase JAK1 (Homo sapiens) (UniProt P23458); assay: Inhibition of JAK1 in endogenous nucleic acid-stimulated NHEK cells assessed as decrease in TREX1 gene expression at 1 uM relative to control; type: cell-based
In short: as §3
Target sequence in this assay (P23458 whole entry): as above

[24] = target: Tyrosine-protein kinase JAK1 (Homo sapiens) (UniProt P23458); assay: Inhibition of JAK1 in endogenous nucleic acid-stimulated NHEK cells assessed as decrease in CXCL10 gene expression at 1 uM relative to control; type: cell-based
In short: as §3
Target sequence in this assay (P23458 whole entry): as above

Mus musculus [25] = assay: Improvement in CLE-like skin lesions in 450 mJ/cm2 UV-irradiated lupus-prone TREX1-/- mouse model assessed as reduction in IRF1 gene expression in lesional skin at 1 % administered topically for 7 days relative to control; type: functional, organism-based; conditions: time 7.0 day
In short: as §1

[26] = target: Tyrosine-protein kinase JAK1 (Homo sapiens) (UniProt P23458); assay: Inhibition of JAK1 in endogenous nucleic acid-stimulated NHEK cells assessed as decrease in AIM2 gene expression at 1 uM relative to control; type: cell-based
In short: as §3

For `CN(C)C(=O)/C(C#N)=C/c1ccc(-c2nc3cnc4[nH]ccc4c3n2C2CCCCC2)o1`, the “inhibition (INH)” value [1] was “Not Active”.

`N#CCC1(n2cc(-c3ncnc4[nH]ccc34)cn2)CN(C2CCN(C(=O)c3ccnc(C(F)(F)F)c3F)CC2)C1` [ITACITINIB] was tested, and the Activity (Mus musculus [2]) was “Active”, the Activity (Mus musculus [3]) was “Active” and the fold change (FC) [4] was greater than 2. The Activity (Mus musculus [5]) was “Active”, the fold change (FC) [6] was greater than 2 and the Activity (Mus musculus [7]) was “Active”. For the same compound, the Activity (Mus musculus [8]) was “Active”, the fold change (FC) [9] was greater than 2 and the Activity (Mus musculus [10]) was “Active”. The Activity (Mus musculus [11]) was “Active”, the Activity (Mus musculus [12]) was “Active” and the Activity (Mus musculus [13]) was “Active”. The “inhibition (INH)” value [14] was “Active”, the Activity (Mus musculus [15]) was “Active” and the Activity (Mus musculus [16]) was “Active”. The Activity (Mus musculus [17]) was “Active”, the Activity (Mus musculus [18]) was “Active” and the Activity (Mus musculus [19]) was “Active”. The fold change (FC) [20] was greater than 2, the Activity (Mus musculus [21]) was “Active” and the Activity (Mus musculus [22]) was “Active”. For the same compound, the fold change (FC) [23] was greater than 2, the fold change (FC) [24] was greater than 2 and the Activity (Mus musculus [25]) was “Active”. It also gave a fold change (FC) [26] greater than 2.
